Sampled rows, rich in hits. Any-hit rate of the full collection: about 4.6%.
GPR7 antagonist = human neuropeptides B/W receptor 1 antagonism | P48145 | GPR7-expressing cells, fluorescence antagonist assay | inhibition, % at 4.4 µM | actives 1.1% (n = 290,000); in the data active means inhibition above about 16%, passing the limit was not always enough;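 further: cells stimulated with the agonist NPW; 0% = agonist with vehicle and 100% = vehicle without agonist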
TAAR1 antagonist = human TAAR1 antagonism; Q96RJ0; CHO RD-HGA16 TAAR1, Fluo-8 calcium fluorescence, antagonist; inhibition, % at 3 µM; actives 1.5% (n = 360,000); AID 624466;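 active means inhibition above a per-plate cutoff, the mean inhibition of test compounds on that plate plus 3 SD, cut at about 49% in these data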;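 further: 0% = DMSO plus EC80 beta-PEA response and 100% = DMSO alone without agonist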
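Test system: hTAAR1-expressing CHO RD-HGA16 cells, Gα16-coupled; Probe or stimulus: EC80 β-phenethylamine stimulus; Compound dosing: single nominal final test compound concentration of 3 µM; Timing: 140 s kinetic read after compound, 140 s after agonist; Signal: Fluo-8 calcium-sensitive fluorescence; Measure: % inhibition of agonist calcium response; Controls: DMSO and EC80 PEA controls.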
OX1R antag-1 = antagonists of human orexin 1 receptor; inhibition, % at 5 µM; CHO/OX1R cells, Fluo-8 calcium fluorescence, orexin A; actives 0.43% (n = 330,000); AID 434989; O43613;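 active means inhibition above its plate's threshold, mean inhibition of all tested compounds on the plate plus 3 SD, cut at about 37% in these data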;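 further: 0% = orexin A challenge wells and 100% = SB-334867-A antagonist wells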
Target sequence (O43613 whole entry, looked up): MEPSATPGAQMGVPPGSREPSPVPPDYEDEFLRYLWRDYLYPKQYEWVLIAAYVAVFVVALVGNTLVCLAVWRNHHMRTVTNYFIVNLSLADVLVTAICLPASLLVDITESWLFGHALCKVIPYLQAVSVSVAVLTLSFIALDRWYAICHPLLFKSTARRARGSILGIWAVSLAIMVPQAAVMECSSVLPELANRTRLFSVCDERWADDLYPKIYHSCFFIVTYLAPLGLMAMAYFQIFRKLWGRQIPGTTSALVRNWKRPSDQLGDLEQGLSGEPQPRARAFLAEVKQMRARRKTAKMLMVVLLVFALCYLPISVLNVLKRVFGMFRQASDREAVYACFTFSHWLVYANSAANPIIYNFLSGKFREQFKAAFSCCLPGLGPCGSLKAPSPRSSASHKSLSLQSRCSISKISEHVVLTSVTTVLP
CHO parental Ca = counter-screen for OX1R antagonists: effect in parental CHO cells; actives 0.63% (n = 330,000); AID 463079; inhibition, % at 5.6 µM; parental CHO-K1, ATP-induced calcium, Fluo-8 fluorescence;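 active means inhibition above that plate's mean sample inhibition plus 3 SD, cut at about 26% in these data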;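 further: 0% = ATP-challenged DMSO wells and 100% = DMSO wells without ATP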
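Material – parental CHO cells · Reagent – ATP stimulus · Compound – single nominal dose of 5.6 µM per compound · Detection – Fluo-8 fluorescence · Read-out basis – percent inhibition of calcium signal · Controls – ATP-challenged DMSO wells low, unchallenged DMSO wells high · Repeats – no replicates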
OX1R antag-2 = blocks the human orexin 1 receptor | OX1R-expressing cells, FRET antagonist read-out | inhibition, % at 6.6 µM | actives 1.8% (n = 330,000) | O43613; in the data active means inhibition mostly above about 38%, no sharp cut-off; inactive means mostly below about 40%;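 further: 0% = agonist challenge alone and 100% = reference antagonist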
TAAR1 ag = human TAAR1 agonism. Q96RJ0. CHO RD-HGA16 TAAR1, Fluo-8 calcium fluorescence; vehicle wells 0%, saturating PEA agonist 100%. actives 0.99% (n = 360,000). activation, % at 3 µM;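 active means activation above the mean activation of all test compounds in the run plus 3 SD, cut at about 38% in these data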
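System: CHO RD-HGA16 cells carrying human TAAR1 plus Gα16; Incubation: 17-24 h seeding, 75 min 37 °C dye, 30 min RT; Measured by: Fluo-8 fluorescence, 5 s baseline then 140 s kinetic read; Control set: DMSO and PEA EC100; Replication: single well for each compound.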
* = called active by the depositor; . = no result given.

SMILES	GPR7 antagonist	TAAR1 antagonist	OX1R antag-1	CHO parental Ca	OX1R antag-2	TAAR1 ag
CSCCC(NS(=O)(=O)c1ccc(Cl)cc1)C(=O)OCC(=O)c1c(C)[nH]c2ccccc12 (stereo not given)	12	81*	79*	82*	76*	19
Clc1nssc1=Nc1ccc(Br)cc1	-8	32	.	.	.	42*
N#Cc1cc2nc(O)c(O)nc2cc1[N+](=O)[O-]	.	4	12	1	76*	-1
CC(C)OC(=O)CSc1nnc(-c2ccc([N+](=O)[O-])cc2)o1	-16	-2	-16	-9	65*	5
Cc1cccc(OCc2nnc(SCC(=O)Nc3ccc(C)c(C)c3)o2)c1	-10	54*	1	-11	3	5
Nc1ncncc1-c1ccc(F)cc1	.	-23	.	.	.	1
Cc1ccc(C(=O)N[C@H](C(=O)OCc2cc(=O)n3c(n2)sc2ccccc23)C(C)C)cc1	-13	38	-17	-40	21	4
COc1ccc(N=C2SC(CC(=O)Nc3ccccc3)C(=O)N2CCc2ccccn2)cc1 (stereo not given)	2	3	16	-5	69*	3
COc1ccc(OC)c(NC(=O)COC(=O)c2c3c(nc4ccccc24)CCCC3)c1	-7	44	33	10	57*	13
CCCCCCCCN1C(=O)[C@@H](CC(=O)NCC23CC4CC(CC(C4)C2)C3)C[C@@]2(C(=O)OC)C1=C[C@H](C(C)(C)C)O[C@@H]2C	.	-1	.	.	.	1
Nc1cc(C(=O)N/N=C/c2cccc([N+](=O)[O-])c2)n[nH]c1=O	-10	-19	-8	-2	52*	3
Cc1cc(C)n2nc(SCC(=O)Nc3ccc(F)cc3[N+](=O)[O-])nc2n1	.	-17	-19	-14	29*	1
Cc1cc(CSc2ccccc2)ccc1NC(=O)c1cccc([N+](=O)[O-])c1	-10	49*	-3	-2	27	6
CN1CCN(C2CN(Cc3cn(Cc4ccccc4)nn3)S(=O)(=O)C2)CC1 (stereo not given)	.	-25	.	.	.	1
COC(=O)[C@H](N[C@H](/C=C/c1ccccc1)[C@@H](O)Cc1ccccc1)c1ccccc1	.	-3	.	.	.	-1
NS(=O)(=O)c1ccc(CCNC(=O)c2ccc([N+](=O)[O-])s2)cc1	11	14	0	22	66*	1
O=C(NCCc1ccccc1)c1c(F)c(F)c(F)c(F)c1F	-11	6	-10	-2	12	4
CC1CCN(CC(=O)Nc2ccc(Cl)cc2[N+](=O)[O-])CC1	-9	-15	-22	-12	11	8
Cc1ccccc1Cn1c(C)nc2ccccc21	8	13	13	41*	64	3
CC(C)(C)S(=O)N1Cc2cc(C(=O)N3CCc4ccccc4C3)nc(-c3cccc(-c4ccncc4)c3)c2[C@H]1CCO (stereo not given in full)	.	-5	.	.	.	24
O=C(NN=C1c2ccccc2-c2ccccc21)c1ccccn1	-12	.	85*	-32	75*	.
Cc1ccc2c(c1)[C@@H]1CN(C)CC[C@@H]1N2S(=O)(=O)c1ccc(F)cc1	5	-11	-15	-15	2	2
Cc1ccc(Nc2nc(N)nc(CSc3ncccn3)n2)cc1	-3	2	-29	-12	18	3
CC(C)CCN1C(=O)c2ccc(C(=O)N3CCCCC3)cc2C1=O	.	3	-24	-12	13	8
CC(C)(C)NC(=O)C(c1ccc(C#N)cc1)n1c(=O)c(-c2ccco2)nc2ccccc21 (stereo not given)	.	-13	.	.	.	1
SMILES	GPR7 antagonist	TAAR1 antagonist	OX1R antag-1	CHO parental Ca	OX1R antag-2	TAAR1 ag
Cc1ccc(S(=O)(=O)/N=C2/C=C(Sc3ncn[nH]3)C(=O)c3ccccc32)cc1	-17	.	-5	-12	59*	.
COCCNC(=O)C1(C)CCCN(C(=O)c2ccccc2F)C1 (stereo not given)	.	-3	.	.	.	1
CN(C)c1ccc(N=Nc2ccccc2C(=O)OCC(=O)N(C)c2ccccc2)cc1	-5	62*	1	34*	21	17
COc1cccc2c1OC1(N3CCOCC3)CCCCC1C2C[N+](=O)[O-] (stereo not given)	.	-23	.	.	.	1
Cc1ccc(S(=O)(=O)CC(O)COc2ccc(C#N)cc2)cc1 (stereo not given)	-9	5	-17	7	3	5
COc1ccc(/C=C2\N=C(C)OC2=O)cc1OC(C)=O	-13	8	.	.	.	0
Cc1cc2cc3c(cc2nc1SCc1ccccn1)OCCO3	7	-23	-9	-12	25	5
Cn1cccc1/C=C1\SC(=O)N(CC(=O)Nc2ccc(Cl)cc2)C1=O	-7	55*	-16	-11	3	28
COc1ccnc(Oc2ccccc2)c1C(=O)N/C=N/OCc1ccccc1F	6	49*	-26	-18	12	22
O=C(COC(=O)Cc1c(Cl)cccc1Cl)NCC1CCCO1 (stereo not given)	-15	-22	3	-11	0	3
Cn1c(=O)[nH]c(=O)c2c1nc(N1CCOCC1)n2CC(=O)c1ccccc1	-3	-12	-2	-16	19	1
Cc1cc(C)c(C)c(S(=O)(=O)N2CCC(C(=O)OCC(=O)N3c4ccccc4NC(=O)C3(C)C)CC2)c1C	-4	49*	-24	-41	6	10
CC1=NN(c2ccccc2)C(=O)/C1=C\C=C1\N(C)c2ccccc2C1(C)C	25	19	50*	24	33	54*
O=C1NC(Cc2ccc(O)cc2)c2nc3ccccc3c(=O)n2-c2ncccc21 (stereo not given)	.	-8	.	.	.	2
COc1cc(CC(=O)OCC(=O)Nc2sccc2C(N)=O)cc(OC)c1OC	-4	63*	12	6	29	21
CCOC(=O)C1CCCN(C(=O)CCc2nnc(-c3ccc(C(C)=O)s3)o2)C1 (stereo not given)	-3	5	-14	-11	42*	26
Cc1[nH]c2ccccc2c1/C=N/NC(=O)c1cc(-c2ccccc2)n[nH]1	3	61*	30	7	70*	15
COc1ccc(C(=O)NNC(=O)CSc2nnc(COc3ccc4ccccc4c3)n2C)cc1	5	-2	-10	2	11	44*
COc1cc2nc(N(CCCN(C)C)C(=O)c3ccc(S(=O)(=O)N(C)C4CCCCC4)cc3)sc2cc1OC	.	-13	-10	-1	9	18
COc1cc(NC2=Nc3cccc4cccc2c34)cc(OC)c1OC	-7	-8	-32	-21	36	-2
CCOC(=O)CN1C(=O)N(c2ccc(OC)cc2)[C@H]2CC3c4ccccc4C[C@]3(C)[C@@H](C(=O)N(C)C3CCCCC3)C[C@H]21 (stereo not given in full)	.	-10	.	.	.	1
O=C(NCc1ccccc1)[C@H]1CCCN1C(=O)[C@H]1CCCN1C(=O)c1ccc(F)cc1	.	-13	.	.	.	2
COCc1[nH]nc2c1C(c1ccc(C)cc1)N(c1ccc(OC)cc1)C2=O (stereo not given)	.	-6	.	.	.	0
COc1ccccc1-c1cccc2[nH]c3c(c12)CCN1C(=O)[C@H]2[C@H](C)ON(C)[C@H]2C[C@@H]31	.	-24	.	.	.	6
